# Experimental data gathered from unrelated publications.
# Cell line: DU-145
# Observed: cell growth or viability
Compound,assay,conditions,GI50 [µM]
COc1cc(-c2ccc(-c3ccc(C(=N)N)nc3)s2)cc(OC)c1OC,,,3.45
COc1ccc(C(=O)/C=C/c2cccc(Cl)c2Cl)cc1S(N)(=O)=O,SRB,48 h,2.9
COc1cc2c(cc1OS(N)(=O)=O)CCN(Cc1cc(Cl)c(OC)c(OC)c1)C2,WST-1,96 h,0.04
COc1ccc(-c2ccc(-c3ccc(C(=N)N)nc3)s2)cc1Cl,,,1.77
COc1cc2c(cc1OS(N)(=O)=O)CCN(Cc1ccc(OC)c(OC)c1OC)C2,WST-1,96 h,17
Cc1cc(C)n(C(=S)[S][Au][PH](CCCCCC[PH]([Au][S]C(=S)n2nc(C)cc2C)(c2ccccc2)c2ccccc2)(c2ccccc2)c2ccccc2)n1,,,0.633
COc1ccc(C(=O)/C=C/c2c(F)cccc2Cl)cc1S(N)(=O)=O,SRB,48 h,3.3
CC(=O)O[C@H]1C(=O)[C@@]2(C)[C@H]([C@H](OC(=O)c3ccccc3)[C@]3(O)C[C@H](OC(=O)[C@H](O)[C@@H](NC(=O)c4ccccc4)c4ccccc4)C(C)=C1C3(C)C)[C@]1(OC(C)=O)CO[C@@H]1C[C@@H]2O,WST-1,96 h,0.004
COc1cc2c(cc1O)CCN(S(=O)(=O)c1ccccc1OC)C2,WST-1,96 h,> 100
COc1ccc(C(=O)/C=C/c2cccc(Cl)c2)cc1S(N)(=O)=O,SRB,48 h,3.6
COc1cc2c(cc1O)CCN(Cc1cc(Cl)c(OC)c(OC)c1)C2,WST-1,96 h,0.9
COc1cc2c(cc1O)CCN(Cc1cccc(NS(C)(=O)=O)c1)C2,WST-1,96 h,> 100
COc1ccc(C(=O)/C=C/c2cc3c(cc2Br)OCO3)cc1S(N)(=O)=O,SRB,48 h,3.7
COc1cc2c(cc1O)CCN(Cc1cc(OC)c(OC)c(OC)c1)C2,WST-1,96 h,0.65
COc1ccc(C(=O)/C=C/c2cccc3ccccc23)cc1S(N)(=O)=O,SRB,48 h,2.8
CCc1cc(CN2CCc3cc(O)c(OC)cc3C2)cc(CC)c1CC,WST-1,96 h,63
COc1ccc(C(=O)/C=C/c2ccc(Cl)c(Cl)c2)cc1S(N)(=O)=O,SRB,48 h,3.5
COc1cc2c(cc1O)CCN(Cc1cc(Br)c(OC)c(OC)c1)C2,WST-1,96 h,0.3
COc1cc2c(cc1O)CCN(Cc1cccc(OC)c1OC)C2,WST-1,96 h,> 100
